Measurements published in ChEMBL document CHEMBL1828575, “Design, synthesis and antiproliferative activities of biarylolefins based on polyhydroxylated and carbohydrate scaffolds” (Eur J Med Chem, 2011).

Columns and labels:
PC-3 [1] = assay: Cytotoxicity against human PC3 cells at 10^-6 M after 72 hrs by MTS assay; assay type: functional; conditions: PC-3, 72 h, read-out: GI
Outline: (§1)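 Preliminary screen at 10^-5 and 10^-6 M. Cells were grown in RPMI with 10% fetal calf serum plus penicillin, streptomycin and fungizone under 5% CO₂, plated in 96-well plates, and dosed 24 h later from DMSO stocks (1% DMSO final, same in controls). After 72 h, MTS was added for 3 h at 37 °C and absorbance read at 490 nm. Inhibition was calculated as (1 − OD treated/OD control) × 100, in triplicate.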

SF-268 [2] = assay: Cytotoxicity against human SF268 cells at 10^-6 M after 72 hrs by MTS assay; assay type: functional; conditions: SF-268, 72 h, read-out: GI; outline: as §1
SK-OV-3 [3] = assay: Cytotoxicity against human SKOV3 cells at 10^-6 M after 72 hrs by MTS assay; assay type: functional; conditions: SK-OV-3, 72 h, read-out: GI; outline: as §1
OVCAR-8 [4] = assay: Cytotoxicity against human OVCAR8 cells at 10^-6 M after 72 hrs by MTS assay; assay type: functional; conditions: OVCAR-8, 72 h, read-out: GI; outline: as §1
MIA PaCa-2 [5] = assay: Cytotoxicity against human MIAPaCa2 cells at 10^-6 M after 72 hrs by MTS assay; assay type: functional; conditions: MIA PaCa-2, 72 h, read-out: GI
HL-60 [6] = assay: Cytotoxicity against human HL60 cells at 10^-6 M after 72 hrs by MTS assay; assay type: functional; conditions: HL-60, 72 h, read-out: GI
Outline: (§2)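 Cells grown in RPMI with 10% fetal calf serum, penicillin, streptomycin and fungizone under 5% CO₂. Plated in 96-well plates and dosed 24 h later with compound in DMSO (1% final DMSO; controls got DMSO alone). After 72 h, MTS was added for 3 h at 37 °C and A490 read. Inhibition = (1 − OD treated/OD control) × 100, in triplicate.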

[7] = Cytotoxicity against human HL60R cells at 10^-6 M after 72 hrs by MTS assay; assay type: functional; conditions: read-out: GI; outline: as §2
K562 [8] = assay: Cytotoxicity against human K562 cells at 10^-6 M after 72 hrs by MTS assay; assay type: functional; conditions: K562, 72 h, read-out: GI; outline: as §2
[9] = Cytotoxicity against human Hs 578T cells assessed as cellular growth at 10 uM after 48 hrs by SRB assay; assay type: functional
SW-620 = assay: Cytotoxicity against human SW620 cells assessed as cellular growth at 10 uM after 48 hrs by SRB assay; assay type: functional
HCT-116 [10] = assay: Cytotoxicity against human HCT116 cells at 10^-5 M after 72 hrs by MTS assay; assay type: functional; conditions: HCT-116, 72 h, read-out: GI; outline: as §2
HT-29 [11] = assay: Cytotoxicity against human HT-29 cells at 10^-5 M after 72 hrs by MTS assay; assay type: functional; conditions: HT-29, 72 h, read-out: GI; outline: as §2
HCT-15 [12] = assay: Cytotoxicity against human HCT15 cells at 10^-5 M after 72 hrs by MTS assay; assay type: functional; conditions: HCT-15, 72 h, read-out: GI; outline: as §2
MCF7 = assay: Cytotoxicity against human MCF7 cells at 10^-5 M after 72 hrs by MTS assay; assay type: functional; conditions: MCF7, 72 h, read-out: GI
[13] = Cytotoxicity against human MDA231 cells at 10^-5 M after 72 hrs by MTS assay; assay type: functional; conditions: MDA-MB-231, 72 h, read-out: GI; outline: as §1
A549 [14] = assay: Cytotoxicity against human A549 cells at 10^-5 M after 72 hrs by MTS assay; assay type: functional; conditions: A549, 72 h, read-out: GI; outline: as §2
PC-3 [15] = assay: Cytotoxicity against human PC3 cells at 10^-5 M after 72 hrs by MTS assay; assay type: functional; conditions: PC-3, 72 h, read-out: GI; outline: as §1
SF-268 [16] = assay: Cytotoxicity against human SF268 cells at 10^-5 M after 72 hrs by MTS assay; assay type: functional; conditions: SF-268, 72 h, read-out: GI; outline: as §1
SK-OV-3 [17] = assay: Cytotoxicity against human SKOV3 cells at 10^-5 M after 72 hrs by MTS assay; assay type: functional; conditions: SK-OV-3, 72 h, read-out: GI; outline: as §1
OVCAR-8 [18] = assay: Cytotoxicity against human OVCAR8 cells at 10^-5 M after 72 hrs by MTS assay; assay type: functional; conditions: OVCAR-8, 72 h, read-out: GI; outline: as §1
MIA PaCa-2 [19] = assay: Cytotoxicity against human MIAPaCa2 cells at 10^-5 M after 72 hrs by MTS assay; assay type: functional; conditions: MIA PaCa-2, 72 h, read-out: GI
HL-60 [20] = assay: Cytotoxicity against human HL60 cells at 10^-5 M after 72 hrs by MTS assay; assay type: functional; conditions: HL-60, 72 h, read-out: GI; outline: as §2
[21] = Cytotoxicity against human HL60R cells at 10^-5 M after 72 hrs by MTS assay; assay type: functional, HL-60; conditions: read-out: GI; outline: as §2
K562 [22] = assay: Cytotoxicity against human K562 cells at 10^-5 M after 72 hrs by MTS assay; assay type: functional; conditions: K562, 72 h, read-out: GI; outline: as §2
HCC 2998 = assay: Cytotoxicity against human HCC2998 cells assessed as cellular growth at 10 uM after 48 hrs by SRB assay; assay type: functional
Outline: (§3)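 NCI60 single-dose screen of cells in RPMI 1640 with 5% FBS and 2 mM L-glutamine, preincubated 24 h at 37 °C, 5% CO₂. Cells were then exposed 48 h to compound added from DMSO stock. TCA-fixed, stained with 0.4% SRB in 1% acetic acid, dye solubilised in 10 mM Tris base and read at 515 nm. Growth is given as percent of untreated control.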

SK-MEL-28 = assay: Cytotoxicity against human SK-MEL-28 cells assessed as cellular growth at 10 uM after 48 hrs by SRB assay; assay type: functional
A498 = assay: Cytotoxicity against human A498 cells assessed as cellular growth at 10 uM after 48 hrs by SRB assay; assay type: functional; outline: as §3
RXF 393 = assay: Cytotoxicity against human RXF393 cells assessed as cellular growth at 10 uM after 48 hrs by SRB assay; assay type: functional
M14 = assay: Antitumor activity against human M14 cells after 48 hrs by SRB assay; assay type: functional; conditions: M14, 48 h
Outline: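 NCI60 panel in RPMI 1640 with 5% FBS and 2 mM L-glutamine. Cells were plated at 5000–40,000/well by doubling time, held 24 h, then time-zero plates were TCA-fixed. Five concentrations (10-fold or half-log dilutions of DMSO stocks) were applied for 48 h at 37 °C, 5% CO2. Cells were fixed with cold TCA (10% final adherent, 16% suspension) and stained with 0.4% SRB. Bound dye was dissolved in 10 mM Tris and read at 515 nm. GI50, TGI and LC50 were calculated per line.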

HCT-116 [23] = assay: Cytotoxicity against human HCT116 cells at 10^-6 M after 72 hrs by MTS assay; assay type: functional; conditions: HCT-116, 72 h, read-out: GI; outline: as §2
HT-29 [24] = assay: Cytotoxicity against human HT-29 cells at 10^-6 M after 72 hrs by MTS assay; assay type: functional; conditions: HT-29, 72 h, read-out: GI; outline: as §2
HCT-15 [25] = assay: Cytotoxicity against human HCT15 cells at 10^-6 M after 72 hrs by MTS assay; assay type: functional; conditions: HCT-15, 72 h, read-out: GI; outline: as §2
[26] = Cytotoxicity against human MDA231 cells at 10^-6 M after 72 hrs by MTS assay; assay type: functional; conditions: MDA-MB-231, 72 h, read-out: GI; outline: as §1
A549 [27] = assay: Cytotoxicity against human A549 cells at 10^-6 M after 72 hrs by MTS assay; assay type: functional; conditions: A549, 72 h, read-out: GI; outline: as §2

COc1ccc(/C(=C2/O[C@@H]([C@H]3COC(C)(C)O3)[C@H]3OC(C)(C)O[C@@H]23)c2cc(OC)c(OC)c(OC)c2)cc1O
inhibition of growth at 1 µM (PC-3 [1]): 0% | inhibition of growth at 1 µM (SF-268 [2]): 7% | inhibition of growth at 1 µM (SK-OV-3 [3]): 0% | inhibition of growth at 1 µM (OVCAR-8 [4]): 0% | inhibition of growth at 1 µM (MIA PaCa-2 [5]): 0% | inhibition of growth at 1 µM (HL-60 [6]): 2% | inhibition of growth at 1 µM [7]: 8% | inhibition of growth at 1 µM (K562 [8]): 2% | Activity [9]: 22.15% | Activity (SW-620): 15.44% | inhibition of growth at 10 µM (HCT-116 [10]): 39% | inhibition of growth at 10 µM (HT-29 [11]): 3% | inhibition of growth at 10 µM (HCT-15 [12]): 66% | inhibition of growth at 10 µM (MCF7): 20% | inhibition of growth at 10 µM [13]: 79% | inhibition of growth at 10 µM (A549 [14]): 35% | inhibition of growth at 10 µM (PC-3 [15]): 71% | inhibition of growth at 10 µM (SF-268 [16]): 68% | inhibition of growth at 10 µM (SK-OV-3 [17]): 48% | inhibition of growth at 10 µM (OVCAR-8 [18]): 17% | inhibition of growth at 10 µM (MIA PaCa-2 [19]): 30% | inhibition of growth at 10 µM (HL-60 [20]): 69% | inhibition of growth at 10 µM [21]: 63% | inhibition of growth at 10 µM (K562 [22]): 82% | Activity (HCC 2998): 102.13% | Activity (SK-MEL-28): 59.6% | Activity (A498): 63.35% | Activity (RXF 393): 81.92% | GI50 (M14; read-out: GI50): 2.4 µM | CC50 (M14; read-out: LC50 (the source's name)): > 100 µM | TGI (M14; read-out: TGI): 5.9 µM | GI50 (M14; read-out: pGI50 (converted)): 2.4 µM | CC50 (M14; read-out: pLC50 (the source's name) (converted)): > 100 µM | TGI (M14; read-out: pTGI (converted)): 5.89 µM | inhibition of growth at 1 µM (HCT-116 [23]): 0% | inhibition of growth at 1 µM (HT-29 [24]): 2% | inhibition of growth at 1 µM (HCT-15 [25]): 3% | inhibition of growth at 1 µM [26]: 0% | inhibition of growth at 1 µM (A549 [27]): 1%
